LEDGF integ inh – blocks HIV-1 LEDGF/p75-dependent DNA integration. TR-FRET IN-LEDGF/p75 DNA integration, Eu/Cy5. inhibition, % at 3.7 µM. 370,000 compounds, 0.64% hits. AID 743269;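 active = inhibition above the screen-wide mean plus 3 SD, cut at about 13% in these data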;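 note: signal is the Cy5 over europium emission ratio at 671 and 618 nm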
MBD2 inh – blocks human MBD2 binding to methylated DNA; TR-FRET, MBD2 binding to methylated oligonucleotide; AID 686964; Q9UBB5; inhibition, % at 4.4 µM; 370,000 compounds, 0.31% hits; in the data active = inhibition above about 13%
SIAE inh – human SIAE inhibition, primary screen; SIAE FP-Rh probe binding, fluorescence polarization; inhibition, % at 9.66 µM; Q9HAT2; AID 1053197; 370,000 compounds, 0.69% hits;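 active = inhibition above a cutoff: mean of compounds within the control limits plus 3 SD of those, cut at about 17% in these data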
Target sequence (Q9HAT2 whole entry, looked up): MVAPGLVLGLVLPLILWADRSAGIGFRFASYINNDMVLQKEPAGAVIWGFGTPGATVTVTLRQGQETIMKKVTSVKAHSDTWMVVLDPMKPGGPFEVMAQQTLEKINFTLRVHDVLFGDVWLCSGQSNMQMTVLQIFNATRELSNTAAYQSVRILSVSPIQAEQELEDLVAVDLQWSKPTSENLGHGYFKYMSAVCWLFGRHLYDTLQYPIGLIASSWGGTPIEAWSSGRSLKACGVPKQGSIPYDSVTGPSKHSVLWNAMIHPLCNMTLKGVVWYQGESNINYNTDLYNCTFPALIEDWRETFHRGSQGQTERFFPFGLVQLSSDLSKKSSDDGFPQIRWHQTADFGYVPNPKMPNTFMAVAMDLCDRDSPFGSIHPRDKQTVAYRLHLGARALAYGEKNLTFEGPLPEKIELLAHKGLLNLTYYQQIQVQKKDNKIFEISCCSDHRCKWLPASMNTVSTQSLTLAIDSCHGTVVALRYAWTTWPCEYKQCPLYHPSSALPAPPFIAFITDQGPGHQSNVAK
TDP2 inh – TDP2 (human) inhibition, absorbance primary screen. 370,000 compounds, 0.34% hits. inhibition, % at 12.8 µM. O95551. recombinant TDP2, T5PNP hydrolysis, p-nitrophenol absorbance 415 nm. AID 720702;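 active = inhibition above the mean of all tested compounds plus 3 SD, set per campaign, cut at about 25% in these data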
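System: recombinant human TDP2 / Amount: 120 nM TDP2 per well / Also added: 5 mM T5PNP chromogenic substrate / Doses: 12.8 µM single point, 1% DMSO / Incubation: 2 h at 37 °C / Detection: p-Nitrophenol epi absorbance / Evaluation: % inhibition relative to enzyme-containing and enzyme-free wells / Repeats: singlicate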
UHRF1 binding – UHRF1 methyl-DNA binding inhibition; 370,000 compounds, 0.75% hits; AID 687016; Q96T88; UHRF1 binding to methylated oligo, TR-FRET; inhibition, % at 4.4 µM; in the data active = inhibition above about 21%;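 note: UHRF1 SRA domain binding a hemimethylated CpG hairpin DNA probe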
PRMT1 FP inh – inhibitors of human PRMT1 | 370,000 compounds, 1.3% hits | AID 652257 | inhibition, % at 2.79 µM | recombinant PRMT1, activity-based probe fluorescence polarization;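 active = inhibition above about 21% made by adding two undisclosed values, limit read from the data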
Large screens that a line does not name were inactive. Compounds with a hit are over-represented: about 3.3% of the library has one in this group of screens.

C[C@@]12C(=O)N(Cc3ccc(F)cc3)CC(=O)N1[C@H]1c3cc(Cl)ccc3OC[C@@H]1[C@@H]2c1ccccc1	none
Cc1ccc(CNC(=O)O[C@H]2CC[C@@]34CCCN3C(=O)CCC[C@H]4[C@H]2C)o1	none
O=C1C(Cl)=C(Nc2ccccc2O)C(=O)N1c1ccccc1	PRMT1 FP inh 22
O=C1CC(N2CCCN(Cc3ccccc3)CC2)=NC(=O)N1c1ccc(Br)cc1	none
CCCCn1cnc2c(=O)[nH]ccc21	none
O=C1c2ccccc2C(=O)c2c1ccc(O)c2O	SIAE inh 19 (no result: PRMT1 FP inh)
Cn1c(=O)c(=O)n(C)c2cc(N3CCOCC3)c(NS(=O)(=O)c3ccc(F)c(Cl)c3)cc21	none
CC[C@@]1(C(=O)OC)N[C@H](CN(C)C(=O)Nc2ccc(C(F)(F)F)cc2)[C@@H]2C(=O)N(C)C(=O)[C@@H]21	UHRF1 binding 22
CN(C)Cc1c(O)ccc2occ(C(=O)c3ccccc3)c12	none
O=C1/C(=C/c2ccc(F)cc2)SC(=S)N1Nc1ncc(C(F)(F)F)cc1Cl	none
COCCOc1ccc(C(F)(F)F)cc1NC(=O)c1ccc(C)cc1	none
CC1CCCCC12NC(=O)N(CC(=O)N(C)Cc1nc3ccccc3c(=O)[nH]1)C2=O (stereo not given)	none
CC(C)C[C@@H](CNCC(=O)[C@H](Cc1c[nH]c2ccccc12)NC(=O)c1[nH]cnc1C(=O)N[C@@H](C)CN)NC(=O)c1nc[nH]c1C(=O)N[C@@H](C)C(=O)O	UHRF1 binding 22
CCC(=O)Nc1ccc(N2CCOCC2)c(S(=O)(=O)Nc2ccc(Cl)cc2)c1	UHRF1 binding 45
NNC(=O)C1C(O)CCC2CN3CCc4c([nH]c5ccccc45)C3CC21 (stereo not given)	PRMT1 FP inh 22
CC(=O)Nc1ccc(NC(=O)COC(=O)c2n[nH]c3ccccc23)cc1	UHRF1 binding 32.2
O=C(CC1SC2=NCCN2C1=O)Nc1ccc(Br)cc1 (stereo not given)	none
O=C(O)CCC(=O)Nc1sc2c(c1C(=O)Nc1cccc3ccccc13)CCCCC2	PRMT1 FP inh 24
COC(=O)C1CN(Cc2ccc(F)cc2)CCS(=O)(=O)N1Cc1ccc(C(F)(F)F)cc1 (stereo not given)	none
COc1ccccc1/C=C/C(=O)NNC(=O)c1cc(C)oc1C	none
CC1(C)CC(=O)C2=C(C1)OC(N)=C(C#N)C2c1ccccc1[N+](=O)[O-] (stereo not given)	PRMT1 FP inh 23
Cc1ccc(S(=O)(=O)NC(C)C(c2cccs2)N2CCOCC2)cc1 (stereo not given)	UHRF1 binding 39
COc1ccc(-c2cc(C(=O)NN=Cc3cccn3C)[nH]n2)cc1	none
CCCC[C@H](C(=O)N(C)c1ccccc1)[C@@H](O)c1ccc(C(C)=O)cc1	none
COc1cc(CCC(=O)Nc2ccc(C)c(S(=O)(=O)N(C)C)c2)cc(OC)c1OC	UHRF1 binding 21.4
Cc1nn(-c2ccccc2)c2sc(C(=O)NCc3ccc4c(c3)OCO4)cc12	none
Cc1ccc(N(C(=O)C2CCC(=O)N2)C2(C(=O)NC3CCCC3)CCCCC2)cc1 (stereo not given)	UHRF1 binding 77.8
CC(C)=CCC/C(C)=C/CNCC(=O)N1c2ccccc2[C@]2(c3ccccc3)C[C@@H]3C(=O)N(C/C=C(\C)CCC=C(C)C)CC(=O)N3[C@H]12	none
O=C1CSC(=S)N1N=Cc1cccc(OCc2ccccc2)c1	none
C/C(=C(/CCO)SSCC1CCCO1)N(C=O)Cc1cnc(C)nc1N (stereo not given)	PRMT1 FP inh 24
Cc1cccc(N2C(=O)c3cccc4c(N)ccc(c34)C2=O)c1	PRMT1 FP inh 162
Cc1ccc(CNC(=O)c2cccc3c2C(=O)c2ccc(N4CCCCC4)cc2S3(=O)=O)cc1	none
COc1ccc(NC(=O)c2cc([N+](=O)[O-])ccc2NC(=O)CNCc2ccccn2)c(OC)c1	PRMT1 FP inh 25
Cc1cc(C(F)F)nn1CC(=O)NC1C(=O)N2C(C(=O)O)=C(CSc3nnnn3C)CSC12 (stereo not given)	PRMT1 FP inh 24
CCc1c(O)nc(SCC(=O)NC(C)(C)C)n(-c2ccccc2)c1=O	PRMT1 FP inh 24
COc1cc2c(ccc3cc(OC)c(OC)c(O)c32)cc1O	LEDGF integ inh 36, MBD2 inh 27, UHRF1 binding 52
O=C1c2ccccc2CC1Sc1nnc(-c2ccncc2)o1 (stereo not given)	none
CC(OC(=O)Cn1[nH]c(=O)c2ccccc2c1=O)C(=O)Nc1ccc(F)cc1Cl (stereo not given)	UHRF1 binding 50
O=C(CSc1n[nH]c(Cc2ccccc2)n1)Nc1ccccc1Br	PRMT1 FP inh 24.3
CC(C)c1ccc(/C=C2\C(=O)N(CCN3CCOCC3)C(=S)N2C)cc1	UHRF1 binding 22
Oc1c(Br)cc(Br)c(/C=N/n2c(-c3ccccc3)n[nH]c2=S)c1Br	PRMT1 FP inh 23.2
CN1Cc2nnn(Cc3ccccc3)c2-c2cc(F)ccc2S1(=O)=O	none
CSc1ccc(/C=N/n2c(COc3ccccc3)n[nH]c2=S)cc1	PRMT1 FP inh 22
O=[N+]([O-])c1cc([N+](=O)[O-])c2cc(-c3cccnc3)[nH]c2c1	TDP2 inh 26
CC(CN1CCCCC1)C(=O)NN (stereo not given)	UHRF1 binding 21
Cc1noc(C)c1S(=O)(=O)N1CCCc2nc(-c3ccc(Br)cc3)ccc21	none
O=C(C1CCN(Cc2ccccc2)CC1)N1CCCC1	none
COc1ccc2[nH]c3c(c2c1)CCN[C@]31C(=O)N(C)c2ccccc21	none
O=C(c1ccc(F)cc1Cl)N(Cc1ccccn1)CC1CCCO1 (stereo not given)	none
CCOC(=O)C1CCN(S(=O)(=O)c2ccc3c(c2)CC(=O)N3C)CC1	TDP2 inh 25
CCN(C(=O)[C@@H](C)[C@@H](O)c1ccc(C(C)=O)cc1)c1ccccc1	none
C=CCN(C)C(C#Cc1ccccc1)Cc1ccccc1 (stereo not given)	none
S=C(NC1CCCCC1)N1CCN(Cc2ccccc2)CC1	UHRF1 binding 21
CN(C)C(=O)c1cn(-c2ccccc2)nc1-c1cccs1	LEDGF integ inh 17.3
Cc1oc(-c2cccs2)nc1CS(=O)CC(=O)NCCc1ccccc1 (stereo not given)	PRMT1 FP inh 22
Cc1ccc(CNC(=O)O[C@H]2CC[C@@]34CCCN3C(=O)CCC[C@H]4C2)cc1	none
O/C=c1\ccc2cccc3nc(C(F)(F)F)nc1c23	PRMT1 FP inh 40
O=C(Cn1cnc2sc(-c3ccccc3)cc2c1=O)NCc1ccco1	UHRF1 binding 50.5
CCOC(=O)C1=C(C)c2ccccc2N(C(=O)OC)C1(C)C(=O)OCC (stereo not given)	PRMT1 FP inh 24
CCOc1ccc(Cl)cc1-c1cc(C(=O)NCc2cc(C(F)(F)F)cc(C(F)(F)F)c2)[nH]n1	UHRF1 binding 44.6
